One molecule from ChEMBL document CHEMBL1133693, “Peptide and peptide mimetic inhibitors of antigen presentation by HLA-DR class II MHC molecules. Design, structure-activity relationships, and X-ray crystal structures” (J Med Chem, 2000) can be followed below.

Each structure is given as a SMILES string.

Assay [1] is described as follows: Mean relative potency is the ratio of potencies of 'Ac-(Cha)RAMASL-NH2' and compound, to inhibit MHC class II DRB1*0101. In short, it runs like this: (§1)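 Scintillation proximity competition assay. Test compounds competed against the radioligand, and bound counts were read by scintillation. Ac-(Cha)RAMASL-NH2 was run as standard competitor in every run. Potency is the ratio of standard IC50 to compound IC50.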

A short description of assay [2]: Mean relative potency is the ratio of potencies of 'Ac-(Cha)RAMASL-NH2' and compound, to inhibit MHC class II DRB1*0401. The method, boiled down:
as §1

Assay [3] concerns T-cell. The assay is described as follows: T-cell inhibitory potency relative to the IC50 of a(Cha)AAAKTAAAAa-NH2 MHC class II DRB1*0101. The format is functional, Homo sapiens.
Assay [4] has as its system T-cell. Briefly: T-cell inhibitory potency relative to the IC50 of a(Cha)AAAKTAAAAa-NH2 in MHC class II DRB1*0401. The format is functional, Homo sapiens.
In another assay the target is Cathepsin B (Bos taurus) (UniProt P07688). The assay is described as follows: Percent of original compound remaining with cathepsin B after incubation for 4 hrs was determined by HPLC.

For `CSCC[C@@H](NC(=O)[C@H]1Cc2ccccc2CN1C(=O)[C@H](CCCN=C(N)N)NC(=O)[C@H](CC1CCCCC1)NC(C)=O)C(=O)N1CCC(c2ccccc2)[C@@H]1C(=O)N[C@@H](CO)C(=O)N(C)[C@@H](CC(C)C)C(N)=O` (stereo not given in full), the Mean relative potency came out at 0.49 in assay [1] and 0.22 in assay [2]. For the same molecule, the T-cell inhibition in the assay on T-cell [3] is reported as 2.5; in the assay on T-cell [4], 2.7. Moreover, the % remaining at Cathepsin B (Bos taurus) came to 116%.
